Screens deposited in PubChem by Broad Institute.
Sampled rows, rich in hits. Any-hit rate of the full collection: about 2.9%.
DENV2 CPE rescue – inhibitors of DENV2 cytopathic effect, primary screen, cell-based, plate reader, single concentration | AID 651640, 2012 | hit rate 1.7% among 350,000 | CPE inhibition, % at 9.99 µM | DENV2-infected cells, cytopathic effect rescue; in the data active = CPE inhibition above about 20%, passing the limit was not always enough; inconclusive = no clear call, values can overlap the other calls; tested in BHK-21 cells
E-selectin induc – E-selectin induction in HUVECs, primary screen, imaging, HUVEC, immunofluorescence imaging, single point. P16581. normalized: neutral wells 0, TNF-alpha wells 100. activation, % at 7.58 µM. hit rate 0.37% among 260,000. AID 686992, 2013;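 active = mean E-selectin-positive cell signal at least 10% of the positive control, reached in at least 60% of replicates, without over 20% cell loss; inconclusive = no rule given, readout overlaps actives, possibly toxicity-flagged; inactive = the rest, including those meeting only one limit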
Target sequence (P16581 whole entry, looked up): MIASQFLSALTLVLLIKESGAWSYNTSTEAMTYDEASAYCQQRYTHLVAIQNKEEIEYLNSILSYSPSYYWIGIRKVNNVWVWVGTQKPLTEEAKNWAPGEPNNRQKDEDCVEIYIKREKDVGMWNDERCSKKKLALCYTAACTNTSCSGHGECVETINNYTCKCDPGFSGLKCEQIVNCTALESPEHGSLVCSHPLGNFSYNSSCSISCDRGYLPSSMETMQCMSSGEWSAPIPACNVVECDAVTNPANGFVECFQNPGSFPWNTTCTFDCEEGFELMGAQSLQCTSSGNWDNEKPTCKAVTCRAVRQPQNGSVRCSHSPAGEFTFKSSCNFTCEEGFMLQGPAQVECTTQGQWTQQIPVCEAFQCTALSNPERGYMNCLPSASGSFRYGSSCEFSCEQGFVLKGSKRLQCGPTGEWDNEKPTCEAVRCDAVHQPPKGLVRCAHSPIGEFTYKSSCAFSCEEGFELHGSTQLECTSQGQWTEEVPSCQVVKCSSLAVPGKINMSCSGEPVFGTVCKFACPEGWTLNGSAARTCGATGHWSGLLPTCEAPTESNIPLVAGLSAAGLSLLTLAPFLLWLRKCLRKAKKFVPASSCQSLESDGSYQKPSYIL
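Read-out: % PE-positive cells | Test system: HUVEC | Doses: One compound dose added by pin transfer | Buffer or medium: EGM-2 over gelatin coat | Signal: Immunofluorescence imaging | Benchmarks: TNF-alpha, DMSO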
SIRT5 inh – SIRT5 desuccinylase inhibitors, primary screen, biochemical, fluorescence imaging, single point, set 5; NAD-dependent protein deacylase sirtuin-5, mitochondrial (Homo sapiens), Q9NXA8; Purified SirT5, succinyl-peptide AMC, trypsin-coupled fluorescence; inhibition, % at 15 µM; hit rate 1.1% among 330,000; in the data active = inhibition above about 15%; inconclusive = no clear call, values can overlap the other calls
Of the large screens only hits and unclear results are named; the others gave an inactive call.

COc1ccccc1S(=O)(=O)N(C)C[C@H]1Oc2cc(C#CCC3CCCC3)ccc2S(=O)(=O)N([C@@H](C)CO)C[C@@H]1C	SIRT5 inh 18.9
Cc1ccc(C(=O)OCC(=O)N(C)c2ccccc2)cc1C	none (no result: E-selectin induc)
Cc1cccc(C)c1NC(=O)C1(C)CSCC(=O)N1Cc1cccc(C(F)(F)F)c1 (centres undefined)	DENV2 CPE rescue 34.1
O=C(Cc1cccnc1)N1CC2(C1)[C@@H](c1ccccc1)[C@@H](CO)N2C(=O)C1CCOCC1	DENV2 CPE rescue 22.3
C[C@H](CO)N1C[C@H](C)[C@@H](CN(C)Cc2ccc(Oc3ccccc3)cc2)Oc2ccc(NC(=O)Cn3cnnn3)cc2C1=O	none
C[C@@H]1CCCCO[C@@H](CN(C)S(=O)(=O)c2ccccc2)[C@@H](C)CN([C@@H](C)CO)C(=O)c2cc(NC(=O)c3ccccc3)ccc2O1	none (no result: E-selectin induc)
NC(=S)Nc1cccc2[nH]ncc12	none
CCN(C[C@@H]1[C@@H](c2ccccc2)[C@@H](CO)N1C(C)=O)C(=O)NC(C)C	none
COc1ccc(CNC(=O)CN(C(=O)c2csnn2)c2ccc3c(c2)OCCO3)cc1	none
CC(Sc1nnc(COc2ccc(Cl)cc2)n1Cc1ccccc1)C(=O)O (centres undefined)	none (no result: E-selectin induc)
Cc1ccc(Cc2c(-c3cccc(Br)c3)nc3c4ccccc4ccn23)cc1	DENV2 CPE rescue 38.9
O=C(c1ccc(F)cc1)N1CCOCC1	SIRT5 inh 21.7 (no result: E-selectin induc)
C=CCN1Cc2ccccc2C[C@@]2(COC(c3ccc(OCCCO)cc3)=N2)C1=O	DENV2 CPE rescue 24 (no result: E-selectin induc)
Cc1csc(=O)n1CCC(=O)OCC(=O)Nc1cc([N+](=O)[O-])ccc1Cl	DENV2 CPE rescue 37 (no result: E-selectin induc)
COc1cc(-c2cc(=O)c3c(O)cc(O)cc3o2)cc(OC)c1OC	none (no result: E-selectin induc)
CCOC(=O)C1CCN(S(=O)(=O)c2ccc(OC)c(C(=O)N3CCCCCC3)c2)CC1	none (no result: E-selectin induc)
CN(CC(=O)Nc1c(Cl)cccc1Cl)C(=O)C1=COCCO1	none
O=C1[C@H]2[C@@H](c3ccc(F)cc3)N3C(=O)N(c4cccc(F)c4)C(=O)[C@@]3(Cc3ccc(Cl)cc3)[C@H]2C(=O)N1C1CCCCC1	DENV2 CPE rescue 24 (no result: SIRT5 inh)
COc1ccc(-c2nc(NCCCN(C)C)c3ccccc3n2)cc1	DENV2 CPE rescue 30.1 (no result: E-selectin induc)
COc1ccc(C(CCN2CCN(c3ccccc3)CC2)c2c(OC)cc(OC)c3c(-c4ccccc4)cc(=O)oc23)cc1 (centres undefined)	DENV2 CPE rescue 58.9 (no result: E-selectin induc)
O=C(CC1CC1)Nc1ccc2c(c1)[C@@H]1C[C@@H](CC(=O)NC3CCCC3)O[C@@H](CO)[C@@H]1O2	none
Nc1cc(-c2ccc(Cl)cc2)nn1-c1ccccc1	none
CCC(=O)N=c1sc2cc(F)cc(F)c2n1C	DENV2 CPE rescue inconclusive
N#Cc1c(SCC(=O)Nc2ccc(C(F)(F)F)cc2)sc2c(O)cc(=O)[nH]c12	none (no result: E-selectin induc)
C[C@H]1CN([C@@H](C)CO)C(=O)c2cccc(NC(=O)Nc3ccc(C(F)(F)F)cc3)c2O[C@@H]1CN(C)CC1CC1	DENV2 CPE rescue 31
COc1ccc(N2CCN(C(=O)NCc3ccc(C)cc3)CC2)cc1	none
CCCNC(=O)N1CCC2(CC1)CN(C(=O)COC)[C@H](CO)c1[nH]c3cc(OC)ccc3c12	DENV2 CPE rescue 28.4
N#CCCN(C(=O)COC(=O)CCNS(=O)(=O)c1ccccc1)c1ccccc1	none (no result: E-selectin induc)
CC(C)NC(=O)N1CC2(C1)[C@H](c1ccccc1)[C@@H](CO)N2C(=O)c1ccccn1	DENV2 CPE rescue 32.7
COc1ccc(CCCNC(=O)C2CCC(=O)N(CCc3cccc(F)c3)C2)cc1 (centres undefined)	none
CC1=NN(c2ccc(Cl)c(C(=O)O)c2)C(=O)C1	none (no result: E-selectin induc)
COc1ccccc1CNC(=O)C(=O)Nc1ccc(C(=O)N2CCC(C)CC2)cc1	DENV2 CPE rescue 65 (no result: E-selectin induc)
C[C@H](CO)N1C[C@H](C)[C@H](CN(C)Cc2ccc(Oc3ccccc3)cc2)Oc2ccc(NS(=O)(=O)c3ccc(Cl)cc3)cc2CC1=O	none
Cc1nc(C)c(CC(=O)N/N=C/c2ccc(O)cc2)c(=O)[nH]1	DENV2 CPE rescue 31.3 (no result: E-selectin induc, SIRT5 inh)
CCCC(=O)Nc1nnc(C2CCCO2)s1 (centres undefined)	none (no result: E-selectin induc)
Cc1ccn2c(=O)nc(SCC(=O)N3CCCc4ccccc43)nc2c1	none (no result: E-selectin induc)
CCCC#Cc1cnc2c(c1)C(=O)N([C@H](C)CO)C[C@H](C)[C@H](CN(C)C(=O)c1ccccc1)O2	none
NC1=NC(=O)S/C1=C\c1ccc(F)cc1	none (no result: SIRT5 inh)
CO[C@H]1CN(C)C(=O)c2ccc(NC(=O)Nc3cc(F)ccc3F)cc2OC[C@H](C)N(C(=O)c2ccccn2)C[C@H]1C	none (no result: SIRT5 inh)
Cc1ccc(-c2ccccc2[C@@H]2[C@@H](C#N)N(C(=O)Cc3cccnc3)[C@H]2CO)cc1	none
C[C@H]1CN([C@@H](C)CO)S(=O)(=O)c2ccc(C#CC3CC3)cc2O[C@@H]1CN(C)C(=O)Cc1ccncc1	SIRT5 inh 18
C=CC[C@@]1(C(=O)OC)N=C(c2ccc(OCCCO)cc2)O[C@@H]1c1ccccc1CN=[N+]=[N-]	none (no result: E-selectin induc)
C[C@H]1CN([C@@H](C)CO)S(=O)(=O)c2ccc(C#CC3CC3)cc2O[C@H]1CN(C)C(=O)Cc1ccncc1	none
Cc1ccc(F)cc1NC(=O)CCNC(=O)c1ccc([N+](=O)[O-])cc1	none
CC(C)(C)OC(=O)NOCC(=O)N(CC(=O)c1ccccc1)Cc1ccccc1	DENV2 CPE rescue 28.7, SIRT5 inh 27.1
COc1cccc(NC(=O)N2CC(=O)N3[C@H](C2)[C@@H](c2ccc(Br)cc2)[C@@H]3CO)c1	none
C[C@@H]1CN([C@H](C)CO)S(=O)(=O)c2ccc(C#CC3CCCC3)cc2O[C@@H]1CN(C)C	none
CCOC(=O)c1ccc(Nc2nc(C)nc3c2nnn3Cc2ccccc2)cc1	none
O=C(C[C@@H]1C[C@@H]2c3cc(NC(=O)C4CCC4)ccc3O[C@@H]2[C@H](CO)O1)NCc1ccccn1	none
COc1ccc(S(=O)(=O)N(C)C[C@H]2Oc3cc(C#CC4CCCC4)ccc3S(=O)(=O)N([C@@H](C)CO)C[C@H]2C)cc1	none
CC(C)C(=O)N=c1sc2cc(F)cc(F)c2n1C	SIRT5 inh 17.1
O=C(CCC(=O)Nc1ccccc1)NNS(=O)(=O)c1ccc(Cl)cc1	none
COc1cc(-c2cc3nc(NCc4cccc(Cl)c4)ccn3n2)cc(OC)c1OC	none (no result: E-selectin induc, SIRT5 inh)
O=C(NNC1CC(=O)N(c2ccccc2)C1=O)c1ccco1 (centres undefined)	none (no result: E-selectin induc)
CCNC(=O)[C@H]1[C@H](CO)[C@H]2Cn3c(cccc3=O)[C@H]2N1Cc1ccccc1Cl	none
C[C@@H]1CCCCO[C@@H](CN(C)C(=O)Nc2ccccc2)[C@H](C)CN([C@@H](C)CO)C(=O)c2cc(NS(C)(=O)=O)ccc2O1	DENV2 CPE rescue 42.7
